According to paper PMC5987874 (The Journal of General Physiology, 2018):
Positions count from the first letter of the chain named. Read-outs that look alike come from different tables or passages of the source.

Tests used:
[1] = target: T1, human Hv1 E119A (E^1.58A) (Homo sapiens, UniProt Q96D96, E119A); experiment: Whole-cell voltage clamp, Zn^2+ modulation of GAQ gating; type: cell-based
T1 sequence (Q96D96 1-273 E119A): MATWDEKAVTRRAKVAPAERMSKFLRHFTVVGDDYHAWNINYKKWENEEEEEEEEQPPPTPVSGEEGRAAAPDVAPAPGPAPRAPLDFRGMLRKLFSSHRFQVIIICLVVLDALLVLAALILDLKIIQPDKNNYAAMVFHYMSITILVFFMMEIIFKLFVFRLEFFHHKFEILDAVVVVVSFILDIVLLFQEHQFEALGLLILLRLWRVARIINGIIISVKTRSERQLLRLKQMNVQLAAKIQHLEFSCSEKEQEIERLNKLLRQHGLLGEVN
Outline: (§1)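 Whole-cell patch clamp at ~21°C. Pipette and bath (mM): ~80 TMA-MeSO3, 100 Bis-Tris, 8 HCl, pH 6.5, 310–320 mOsm. ZnCl2 was diluted into bath solution and applied by gravity superfusion, at least 2 min per change. Test step voltage was set per construct from its V0.5. G_STEP = end-of-step current/(V−V_REV). Effect = 1 − G_Zn/G_control, fitted to the Hill equation. IC50 and nH are means ± SEM from separate cells. ΔpIC50 was tested by unpaired t test, P<0.05.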

[2] = target: T2, human Hv1 E119H-H140A (Homo sapiens, UniProt Q96D96, E119H/H140A); experiment: as above; type: cell-based
T2 sequence (Q96D96 1-273 E119H/H140A): T1 sequence (Q96D96 1-273 E119A) with A119H, H140A
Outline: as §1

[3] = target: T3, human Hv1 D123H-H140A (Homo sapiens, UniProt Q96D96, D123H/H140A); experiment: as above; type: cell-based
T3 sequence (Q96D96 1-273 D123H/H140A): T1 sequence (Q96D96 1-273 E119A) with A119E, D123H, H140A
Outline: as §1

[4] = target: T4, human Hv1 D130H (D^1.69H) (Homo sapiens, UniProt Q96D96, D130H); experiment: as above; type: cell-based
T4 sequence (Q96D96 1-273 D130H): T1 sequence (Q96D96 1-273 E119A) with A119E, D130H
Outline: as §1

[5] = target: T5, human Hv1 D130H-H140A (Homo sapiens, UniProt Q96D96, D130H/H140A); experiment: as above; type: cell-based
T5 sequence (Q96D96 1-273 D130H/H140A): T1 sequence (Q96D96 1-273 E119A) with A119E, D130H, H140A
Outline: as §1

[6] = target: human Hv1 H140A-D185H-H193A-R205H (Homo sapiens, UniProt Q96D96, D185H/H140A/H193A/R205H); experiment: as above; type: cell-based
Sequence of human Hv1 H140A-D185H-H193A-R205H (Q96D96 whole entry H140A/D185H/H193A/R205H): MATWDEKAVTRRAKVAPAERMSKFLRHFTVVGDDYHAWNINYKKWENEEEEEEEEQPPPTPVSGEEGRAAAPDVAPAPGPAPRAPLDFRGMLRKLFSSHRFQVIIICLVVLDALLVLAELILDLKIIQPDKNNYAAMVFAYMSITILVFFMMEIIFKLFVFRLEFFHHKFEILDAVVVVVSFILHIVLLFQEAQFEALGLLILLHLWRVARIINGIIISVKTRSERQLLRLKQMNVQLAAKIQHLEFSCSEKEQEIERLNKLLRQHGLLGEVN
Outline: as §1

[7] = target: T6, human Hv1 H193A (H^3.71A) (Homo sapiens, UniProt Q96D96, H193A); conditions: ref Ramsey et al., 2006; cited from earlier work
T6 sequence (Q96D96 1-273 H193A): T1 sequence (Q96D96 1-273 E119A) with A119E, H193A

[8] = VSTEP 120 mV, calculated as log (IC50)
[9] = VSTEP 80 mV, calculated as log (IC50)
[10] = read-out: Mean IC50 @ VSTEP, VSTEP 80 mV, pH 6.5, mean of fits in separate cells
[11] = read-out: IC50, fit of the mean data to a Hill function, Fig. 4C

Mean ΔpIC50 = (pIC50_1 - pIC50_2) ([1]; E119A vs WT): −0.28 | nH, fit of the mean data to a Hill function ([1]; Fig. 3C): 0.8 | Hill value ([1]; VSTEP 120 mV): 0.80 | pIC50 [1, 8]: 5.16 | IC50 ([1]; read-out: IC50, fit of the mean data to a Hill function, Fig. 3C): 6.7 µM | Mean ΔpIC50 = (pIC50_1 - pIC50_2) ([2]; E119H-H140A vs H140A): 1.81 | nH, fit of the mean data to a Hill function ([2]; Fig. 4A): 1.2 | Hill value ([2]; VSTEP 120 mV): 2.09 | pIC50 [2, 8]: 6.23 | IC50 ([2]; read-out: IC50, fit of the mean data to a Hill function, Fig. 4A): 0.67 µM | Mean ΔpIC50 = (pIC50_1 - pIC50_2) ([3]; D123H-H140A vs H140A): 0.36 | nH, fit of the mean data to a Hill function ([3]; Fig. 4B): 0.5 | Hill value ([3]; VSTEP 80 mV): 0.58 | pIC50 [3, 9]: −4.78 | IC50 ([3]; read-out: IC50, fit of the mean data to a Hill function, Fig. 4B): 20.5 µM | IC50 [3, 10]: 18 µM | Mean ΔpIC50 = (pIC50_1 - pIC50_2) ([4]; D130H vs WT): 0.22 | nH, fit of the mean data to a Hill function ([4]; Fig. 4C): 0.7 | Hill value ([4]; VSTEP 120 mV): 0.95 | pIC50 [4, 8]: 5.67 | IC50 [4, 11]: 2.4 µM | Mean ΔpIC50 = (pIC50_1 - pIC50_2) ([5]; D130H-H140A vs H140A): 0.01 | nH, fit of the mean data to a Hill function ([5]; Fig. 4C): 0.5 | Hill value ([5]; VSTEP 80 mV): 0.58 | pIC50 [5, 9]: −4.42 | IC50 [5, 11]: 39.7 µM | IC50 [5, 10]: 41.5 µM | Mean ΔpIC50 = (pIC50_1 - pIC50_2) ([6]; H140A-D185H-H193A-R205H vs H140A-D185H-H193A): 0.54 | Mean pIC50 ([6]; Table 2 only, calculated as log (IC50)): −3.68
Structure (SMILES): [Cl-].[Cl-].[Zn+2] [Zn^2+, ZnCl2]
decrease of Zn^2+ potency by single mutation [7]: 10- to 30 fold
